{"source": "ChEMBL document CHEMBL1145405", "about": "“Synthesis, biochemical, and cellular evaluation of farnesyl monophosphate prodrugs as farnesyltransferase inhibitors” (J Med Chem, 2007)", "key": {"STS-26T": {"test_system": "STS-26T", "test": "Growth inhibition of human STS-26T cells at 1 to 5 uM after 24 hrs", "assay_type": "functional, cell-based", "procedure,_shortened": "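STS-26T cultures were plated in medium with 5% FBS and dosed about 24 h later at 1, 3 or 5 µM, alone or with 1 µM lovastatin, against a DMSO vehicle. Cells were harvested at various times by trypsinization and counted with a hemocytometer; viability was judged by trypan blue exclusion. Values are means ± SD of three culture dishes.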"}, "[1]": {"test": "Cell cycle arrest in human STS-26T cells assessed as accumulation in G1 phase at 1 uM after 24 hrs", "assay_type": "functional, cell-based", "procedure,_shortened": "(§1)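 STS-26T cells were grown in RPMI-1640 with 5% FBS and penicillin/streptomycin at 37 °C under 5% CO2. About 24 h after plating, cells were treated with 1 µM compound, alone or with 1 µM lovastatin, against a DMSO control. After 24 h, DNA content was read by flow cytometry (at least 10^4 events). G1, S and G2/M percentages of the nonapoptotic population came from histogram fitting.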"}, "[2]": {"test": "Cell cycle arrest in human STS-26T cells assessed as accumulation in G2/M phase at 1 uM after 24 hrs", "assay_type": "functional, cell-based", "procedure,_shortened": "as §1"}, "[3]": {"test": "Cell cycle arrest in human STS-26T cells assessed as accumulation in S phase at 1 uM after 24 hrs", "assay_type": "functional, cell-based", "procedure,_shortened": "as §1"}, "[4]": {"test": "Apoptosis in human STS-26T cells at 1 uM after 24 hrs", "assay_type": "functional"}, "[5]": {"target": "Protein farnesyltransferase (Rattus norvegicus)", "test": "Inhibition of farnesyltransferase assessed as farnesylation of Dansyl-GCVLS peptide"}}, "note": "pIC50: −log10 of the molar value. Calls of active or inactive are those of the source. No cut-off for these calls is given here.", "data": [{"molecule": "C=CC/C(=C\\COP(=O)(OCc1ccc([N+](=O)[O-])o1)N(C)CCCCCl)CC/C=C(\\C)CCC=C(C)C", "note": "(centres undefined)", "values": [{"measurement": "Activity", "setting": "STS-26T", "result": "inactive"}, {"measurement": "Activity", "setting": "[1]", "result": 48, "unit": "%"}, {"measurement": "Activity", "setting": "[2]", "result": 12, "unit": "%"}, {"measurement": "Activity", "setting": "[3]", "result": 40, "unit": "%"}, {"measurement": "Activity", "setting": "[4]", "result": 0.5, "unit": "%"}]}, {"molecule": "CC(C)=CCC/C(C)=C/CC/C(=C/COP(=O)(O)O)C(C)(C)C", "values": [{"measurement": "pIC50", "setting": "[5]", "result": 7.80}]}, {"molecule": "CC[C@H](C)C(=O)O[C@H]1C[C@@H](C)C=C2C=C[C@H](C)[C@H](CC[C@@H]3C[C@@H](O)CC(=O)O3)[C@H]21", "note": "[LOVASTATIN]", "values": [{"measurement": "Activity", "setting": "[1]", "result": 53, "unit": "%"}, {"measurement": "Activity", "setting": "[2]", "result": 10, "unit": "%"}, {"measurement": "Activity", "setting": "[3]", "result": 37, "unit": "%"}, {"measurement": "Activity", "setting": "[4]", "result": 0.3, "unit": "%"}]}, {"molecule": "CC(C)=CCC/C(C)=C/CC/C(=C/COP(=O)(OCc1ccc([N+](=O)[O-])o1)N(C)CCCCCl)C(C)(C)C", "note": "(centres undefined)", "values": [{"measurement": "Activity", "setting": "STS-26T", "result": "inactive"}]}, {"molecule": "C=CC/C(=C\\COP(=O)(O)O)CC/C=C(\\C)CCC=C(C)C", "values": [{"measurement": "pIC50", "setting": "[5]", "result": 7.89}]}, {"molecule": "CC(C)=CCC/C(C)=C/CC/C(=C/COP(=O)(O)O)CC=C(C)C", "values": [{"measurement": "pIC50", "setting": "[5]", "result": 5.30}]}, {"molecule": "CC(C)=CCC/C(C)=C/CC/C(=C/COP(=O)(OCc1ccc([N+](=O)[O-])o1)N(C)CCCCCl)CC=C(C)C", "note": "(centres undefined)", "values": [{"measurement": "Activity", "setting": "STS-26T", "result": "inactive"}]}]}
